Data on 1 molecule can be found in ChEMBL document CHEMBL4699493, “Development of Bis-cyclic Imidazolidine-4-one Derivatives as Potent Antibacterial Agents” (J Med Chem, 2020).

Data set [1] has as its system Staphylococcus aureus. Briefly: Antibacterial activity against methicillin-resistant Staphylococcus aureus ATCC 33591. In kind it is functional. The method in brief:
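Broth microdilution in TSB. Strains were grown 16 h, subcultured 6 h to log phase, then diluted to 10^6 CFU/mL by OD600. Compound came from a 5 mg/mL DMSO stock diluted in TSB and serially diluted, top final concentration 25 μg/mL. MIC was the lowest concentration giving complete growth inhibition. Done ≥3 times in duplicate.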

Data set [2] is described as follows: Hemolytic activity against mouse RBC measured after 1 hr by microplate reader analysis. Format: ADME, cell-based, Erythrocyte. The settings on record: mouse red blood cells (erythrocytes). In short, it runs like this: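 Mouse red blood cells collected by centrifugation (500–700g, 10 min), washed three times in PBS, and diluted 20-fold in PBS. Mixed with 2-fold serial dilutions of compound (starting at 1 mg/mL in PBS) and incubated 1 h at 37 °C. After centrifugation, supernatant absorbance read at 540 nm. % hemolysis calculated relative to PBS (0%) and 2% Triton (100%). At least three repeats in duplicate.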

For data set [3], the system named is Staphylococcus aureus. Kind of data set: Antibacterial activity against methicillin-resistant Staphylococcus aureus ATCC 33591 in presence of monovalent Na+ and K+. Format: functional. In short, it runs like this:
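MIC set up as in the standard broth microdilution (log-phase inoculum at 10^6 CFU/mL, complete growth inhibition end point). The medium was TSB dissolved in 1× PBS (7.5 g per 250 mL) and autoclaved, supplying Na+ and K+.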

The test system of data set [4] is Escherichia coli. Kind of data set: Antibacterial activity against Escherichia coli ATCC 25922 in presence of monovalent Na+ and K+. Format: functional. The method in brief:
(§1)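 MIC by the standard broth dilution method, in medium made by dissolving TSB powder in 1× PBS (7.5 g per 250 mL), autoclaved, to supply Na+ and K+. Inoculum of log-phase bacteria at 10^6 CFU/mL. MIC = lowest concentration completely inhibiting growth.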

Data set [5] relates to Klebsiella pneumoniae. Briefly: Antibacterial activity against Klebsiella pneumoniae ATCC 13383 in presence of monovalent Na+ and K+. Format: functional. In short, it runs like this: as §1
Data set [6] concerns Staphylococcus aureus. Briefly: Antibacterial activity against methicillin-resistant Staphylococcus aureus ATCC 33591 in presence of divalent Ca2+. Format: functional. In short, it runs like this:
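MIC set up as in the standard TSB broth microdilution (log-phase inoculum at 10^6 CFU/mL, complete growth inhibition end point). The medium was TSB prepared in DI water with CaCl2 added to 2 mM.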

Data set [7] concerns Klebsiella pneumoniae. Briefly: Antibacterial activity against Klebsiella pneumoniae ATCC 13383 in presence of divalent Ca2+. Format: functional. The method in brief: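 MIC by the standard TSB broth dilution method, in TSB made with DI water and supplemented with CaCl2 to 2 mM. Inoculum of log-phase bacteria at 10^6 CFU/mL. MIC = lowest concentration completely inhibiting growth.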

Data set [8] deals with Staphylococcus aureus. Briefly: Bactericidal activity against methicillin-resistant Staphylococcus aureus ATCC 33591 at 24 to 48 microg/ml measured upto 60 mins by time kill assay. In kind it is functional, organism-based. The settings on record: dose microg/ml 24-48, time min <=60. The method in brief: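 Mid-log MRSA (overnight culture in TSB at 37 °C with shaking, then 6 h subculture) at 10^6 CFU/mL was exposed to 6, 12, 24 or 48 μg/mL at 37 °C for 10, 30, 60 and 120 min. Samples were diluted 10^2-fold, plated on TSB agar, incubated 20 h at 37 °C, and colonies counted. Untreated control; three repeats.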

The test system of data set [9] is Cell membrane. Kind of data set: Induction of cell membrane disruption in methicillin-resistant Staphylococcus aureus ATCC 33591 assessed as propidium iodide-positive cells at 2 times MIC after 2 hrs by fluorescence microscopic analysis. Format: subcellular. The method in brief: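 A 10^6 CFU/mL suspension was diluted 100-fold and treated at 2× MIC for 2 h. Cells were pelleted (4000g, 15 min, 4 °C), washed three times in PBS, then stained 15 min with PI (5 μg/mL) and DAPI (10 μg/mL). Imaged by oil-immersion fluorescence microscopy alongside an untreated control. Three repeats in duplicate.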

For data set [10], the system named is Cell membrane. Briefly: Induction of inner membrane permeabilization in Escherichia coli ATCC 25922 at 2 times MIC measured for 12 mins by propidium iodide staining based fluorescence microscopic analysis. Format: functional, subcellular. In short, it runs like this:
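Mid-log bacteria pelleted at 1000g, washed three times in 5 mM HEPES/5 mM glucose, and resuspended to 10^6 CFU/mL. PI added (50 μL of a 10 μM solution to 150 μL of cells). Fluorescence (ex 535 nm, em 617 nm) read every 2 min for about 8 min, then compound added and reading continued for 12 min. Water added as the no-drug control. Three repeats.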

Data set [11] concerns Escherichia coli. Briefly: Antibiofilm activity against Escherichia coli ATCC 25922 assessed as reduction in biofilm formation at 3 ug/ml measured after 2 days by crystal violet staining based assay. Format: functional. The following applies: ATCC 25922, 48 h, time 2 day. The method in brief: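 Mid-log E. coli (overnight culture, then 6 h subculture at 37 °C) set up with compound in TSB as in the MIC assay and incubated 2 days. Wells washed with DI water, stained with 0.1% crystal violet for 15 min, washed, dried, and dye solubilized in 30% acetic acid for 15 min. OD595 normalized to untreated control. Ciprofloxacin as comparator. Triplicate, mean ± STDEV.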

≈ marks a conversion by molar mass, not a printed value. Calls of active or inactive are those of the source. The calls are words filed in the database; no cut-off is given here. A value given as a limit tells only on which side of the number the result lay.

The term MIC denotes the lowest concentration found to suppress growth. As a reminder, the HC50 is the concentration giving 50% haemolysis. For orientation: inhibition means the share of the control response that was lost under treatment. As to `CCCCCCCCCC(=O)N[C@@H](CCCCN)CN1CC(=O)N(c2ccc(N3CN(C[C@H](CCCCN)NC(=O)CCCCCCCCC)CC3=O)cc2)C1`, the MIC stood at 2 µg/mL (≈ 2.55 µM) in the data set on Staphylococcus aureus [1]; 4 µg/mL in the data set with Staphylococcus aureus [3]; 5 µg/mL with Escherichia coli [4]; 7 µg/mL with Klebsiella pneumoniae [5]; 2 µg/mL in the data set on Staphylococcus aureus [6]; 5 µg/mL with Klebsiella pneumoniae [7]. Moreover, the HC50 at 1 h in data set [2] was > 250 µg/mL. Besides, the outcome in the data set with Staphylococcus aureus [8], in the data set with Cell membrane [9] and in the data set on Cell membrane [10] was Active. For the same molecule, the inhibition at 3 µg/mL with Escherichia coli [11] was > 50%.
